Source: ChEMBL document CHEMBL1275328, “Targeting the polyamine transport system with benzazepine- and azepine-polyamine conjugates” (J Med Chem, 2010)
Structures can show the parent of a compound that is named as a salt. Activity calls are given as the source filed them. The rule behind the calls is not given here.

Assays:
[1] = Inhibition of [14C]spermidine uptake at polyamine transport system in mouse L1210 cells after 10 mins; type: cell-based
Procedure, shortened: (§1)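 2 × 10^6 L1210 cells in 0.6 mL HBSS/20 mM HEPES, 10 min uptake at 37 °C of 1 μM [14C]spermidine with increasing competitor concentrations. IC50 obtained by iterative sigmoidal curve fitting, Ki by Cheng-Prusoff. Spermidine Km from Lineweaver-Burke analysis of uptake at rising labelled substrate. Mean ± SD, three determinations.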

[2] = test system: L1210; assay: Ratio of spermidine Km to compound Ki for polyamine transport system in mouse L1210 cells; type: cell-based; procedure, shortened: as §1
[3] = test system: L1210; assay: Cytostatic toxicity against mouse L1210 cells expressing polyamine transport system after 48 hrs by MTT assay; type: ADME, cell-based; details: l1210, 48 h
Procedure, shortened: (§2)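 L1210 cells seeded at 5 × 10^4 cells/mL in RPMI 1640 with 10% FCS and 2 mM aminoguanidine, 37 °C, 5% CO2. Compound added at seeding, 48 h exposure. Growth read as MTT formazan absorbance at 540 nm. Growth taken relative to untreated control cells. Means of three or more experiments.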

[4] = test system: L1210; assay: Cytostatic toxicity against mouse L1210 cells expressing polyamine transport system assessed as effect on cell growth upto 20 uM after 48 hrs by MTT assay; type: ADME, cell-based; details: l1210, 48 h; procedure, shortened: as §2
[5] = test system: L1210; assay: Inhibition of reversion of DFMO-induced cytostatic effect against mouse L1210 cells expressing polyamine transport system at 20 uM pretreated with 100 uM putrescine for 24 hrs after DFMO addition measured after 48 hrs by MTT assay; type: functional, cell-based
Procedure, shortened: (§3)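 L1210 cells seeded in 5 mM DFMO. After 24 h, free putrescine, spermidine or spermine added with or without 20 μM test compound. Growth measured by MTT assay 48 h later.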

[6] = test system: L1210; assay: Inhibition of reversion of DFMO-induced cytostatic effect against mouse L1210 cells expressing polyamine transport system at 20 uM pretreated with 20 uM spermidine for 24 hrs after DFMO addition measured after 48 hrs by MTT assay; type: functional, cell-based; procedure, shortened: as §3
[7] = test system: L1210; assay: Inhibition of reversion of DFMO-induced cytostatic effect against mouse L1210 cells expressing polyamine transport system at 20 uM pretreated with 1 uM spermine for 24 hrs after DFMO addition measured after 48 hrs by MTT assay; type: functional, cell-based; procedure, shortened: as §3
[8] = test system: L1210; assay: Drug uptake in mouse L1210 cells expressing polyamine transport system after 24 hrs by HPLC; type: ADME, cell-based; details: l1210, 24 h
Procedure, shortened: (§4)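 Compound given at 0.1 to 100 μM for 24 h exposure; medium RPMI 1640/10% FCS with 2 mM aminoguanidine. CHO cells seeded at 2 × 10^5 cells/mL and dosed 24 h after seeding. L1210 cells seeded at 4 × 10^4 cells/mL and dosed at seeding. Cells washed thrice in cold 0.14 M NaCl, sonicated in 0.2 N HClO4. Extracts analysed by ion-pair C18 HPLC with post-column OPA/N-acetylcysteine fluorescence (ex 345, em 455 nm). Protein measured on pellet.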

[9] = test system: CHO; assay: Drug uptake in CHO cells expressing polyamine transport system after 24 hrs by HPLC; type: ADME, cell-based, Cricetulus griseus; details: chinese hamster; procedure, shortened: as §4
[10] = Cytostatic toxicity against mouse L1210 cells expressing polyamine transport system assessed as cell viability at 100 uM after 48 hrs by trypan blue assay; type: ADME, cell-based
Procedure, shortened: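 L1210 cells exposed 48 h to 100 μM compound, viability scored by Trypan blue exclusion.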

[11] = Cytostatic toxicity against mouse L1210 cells expressing polyamine transport system assessed as reduction in cell growth at 10 uM after 48 hrs by MTT assay; type: ADME, cell-based; procedure, shortened: as §2
[12] = test system: L1210; assay: Drug uptake in mouse L1210 cells expressing polyamine transport system in presence of ornithine decarboxylase inhibitor DFMO after 48 hrs by HPLC; details: l1210, 48 h
[13] = test system: L1210; assay: Ratio of drug uptake in mouse L1210 cells at 10 uM in presence of 5 mM ornithine decarboxylase inhibitor DFMO to drug uptake in mouse L1210 cells at 10 uM after 48 hrs by HPLC; type: ADME, cell-based; details: l1210, 48 h
Procedure, shortened: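 L1210 cells seeded at 4 × 10^4 cells/mL and given 10 μM conjugate at seeding, ±5 mM DFMO, medium containing 2 mM aminoguanidine. Harvest at 48 h, washed in cold 0.14 M NaCl, perchloric extract. Intracellular conjugate measured by ion-pair HPLC with OPA fluorescence. Ratio is DFMO/control accumulation. Mean ± SD of three determinations; Student's t test.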

COc1ccc2c(c1)CCCC(NCCCNCCCCNCCCN)=N2.Cl
Ki [1]: 0.23 µM | Ratio [2]: 10.3 | Activity [3]: Toxic

Cl.NCCCNCCCCNCCCNC1=Nc2ccc([N+](=O)[O-])cc2CCC1
Ki [1]: 0.12 µM | Ratio [2]: 19.8 | Activity [4]: Non-toxic | inhibition [5]: Active | inhibition [6]: Active | inhibition [7]: Active

Cl.NCCCCNCCCCNC1=NCCCCC1
Ki [1]: 5.47 µM | Ratio [2]: 0.43 | Drug uptake [8]: Dose-dependent effect | Drug uptake [9]: Dose-dependent effect | viability at 48 h, 100 µM [10]: > 95% | inhibition at 48 h, 10 µM [11]: 65% | Drug uptake [12]: Active

NCCCCNCCCCN [HOMOSPERMIDINE]
Ki [1]: 2.3 µM | Ratio [2]: 1.03

NCCCNCCCN [NORSPERMIDINE TRIHYDROCHLORIDE]
Ki [1]: 5.12 µM | Ratio [2]: 0.46

NCCCNC[C@@H](O)[C@@H](O)CNCCCNC1=Nc2ccccc2CCC1
Ki [1]: 2.25 µM | Ratio [2]: 1.05

NCCCCN [PUTRESCINE DIHYDROCHLORIDE]
Ki [1]: 208 µM | Ratio [2]: 0.011

NCCCCCNCCCN
Ki [1]: 8.03 µM | Ratio [2]: 0.29

NCCCNC[C@@H](O)[C@@H](O)CNCCCN
Ki [1]: 5.27 µM | Ratio [2]: 0.45

NCCCCCCCCNC1=Nc2ccccc2CCC1
Ki [1]: 126 µM | Ratio [2]: 0.019

Cl.Cl.NCCCCNC1=Nc2ccccc2CCC1
Ki [1]: 35.1 µM | Ratio [2]: 0.067 | Drug uptake [8]: Dose-dependent effect | Drug uptake [9]: Dose-dependent effect

NCCCCCCCCNC1=NCCCCC1
Ki [1]: 183 µM | Ratio [2]: 0.013

NCCCCNCCCCNCCCCN [HOMOSPERMINE]
Ki [1]: 0.73 µM | Ratio [2]: 3.25

NCCCNCCCNCCCNC1=Nc2ccccc2CCC1
Ki [1]: 0.88 µM | Ratio [2]: 2.69

NCCCNCCCCNCCCN
Ki [1]: 1.34 µM | Ratio [2]: 1.77

Cl.NCCCNCCCCNCCCNC1=Nc2ccc(N)cc2CCC1
Ki [1]: 0.19 µM | Ratio [2]: 12.5 | Activity [3]: Toxic

Cl.Cl.NCCCCNC1=NCCCCC1
Ki [1]: 763 µM | Ratio [2]: 0.003 | Drug uptake [8]: Dose-dependent effect | Drug uptake [9]: Dose-dependent effect | Drug uptake [12]: Active

Cl.NCCCNCCCNC1=NCCCCC1
Ki [1]: 161 µM | Ratio [2]: 0.015 | Drug uptake [8]: Dose-dependent effect | Drug uptake [9]: Dose-dependent effect | Drug uptake [12]: Active

NCCCCCCCCN
Ki [1]: 24.1 µM | Ratio [2]: 0.098

NCCCCNCCCCNCCCCNC1=Nc2ccccc2CCC1
Ki [1]: 0.2 µM | Ratio [2]: 11.9

Cl.NCCCNCCCCNCCCNC1=Nc2ccc(Br)cc2CCC1
Ki [1]: 0.14 µM | Ratio [2]: 16.9 | Activity [3]: Toxic

Cl.NCCCCNCCCNC1=NCCCCC1
Ki [1]: 14.6 µM | Ratio [2]: 0.16 | Drug uptake [8]: Dose-dependent effect | Drug uptake [9]: Dose-dependent effect | viability at 48 h, 100 µM [10]: > 95% | inhibition at 48 h, 10 µM [11]: 30% | Ratio [13]: 4 | Drug uptake [12]: Active

Cl.NCCCNCCCCNC1=NCCCCC1
Ki [1]: 44.7 µM | Ratio [2]: 0.053 | Drug uptake [8]: Dose-dependent effect | Drug uptake [9]: Dose-dependent effect | Drug uptake [12]: Active

Cl.NCCCCNCCCNC1=Nc2ccccc2CCC1
Ki [1]: 4.4 µM | Ratio [2]: 0.54 | Drug uptake [8]: Dose-dependent effect | Drug uptake [9]: Dose-dependent effect

Cl.NCCCNCCCCNCCCNC1=NCCCCC1
Ki [1]: 0.35 µM | Ratio [2]: 6.77 | Drug uptake [8]: Dose-dependent effect | Drug uptake [9]: Dose-dependent effect | Drug uptake [12]: Active

NCCCNCCCNCCCN [NORSPERMINE]
Ki [1]: 1.51 µM | Ratio [2]: 1.57

Cl.NCCCNCCCCNCCCNC1=Nc2ccccc2CCC1
Ki [1]: 0.15 µM | Ratio [2]: 15.8 | Drug uptake [8]: Dose-dependent effect | Drug uptake [9]: Dose-dependent effect | Drug uptake [12]: Active

Cl.NCCCCCNCCCNC1=NCCCCC1
Ki [1]: 45.9 µM | Ratio [2]: 0.051 | Drug uptake [8]: Dose-dependent effect | Drug uptake [9]: Dose-dependent effect | Drug uptake [12]: Active
